Experimental findings from ChEMBL document CHEMBL4513216, “Probing the Open Global Health Chemical Diversity Library for Multistage-Active Starting Points for Next-Generation Antimalarials” (ACS Infect Dis, 2020) are described below.

The nature of this data set: Toxicity liver stage against HepG2, at 10uM. It counts as cell-based. The arrangement: test concentration 10 uM, cell line HepG2-A16-CD81EGFP. To be noted: human, HepG2-A16-CD81EGFP cells; read-out: INHIBITION
In a few lines: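 Uninfected HepG2-A16-CD81EGFP cells, 3 × 10^3 per well, 1536-well, plated on prespotted compound at 10 μM final, parasite-free screening media added to match infected plates; puromycin 10 μM positive, DMSO 0.5% negative; run in parallel with 48 h PbLuc assay at 37 °C, 5% CO2; viability by CellTiter-Glo luminescence, normalized to controls.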
Take `COC(C(=O)NC1CC1)c1ccccc1` (configuration not stated): the cytotoxicity at 10 µM is -3.73%.

For `CCOC(=O)c1cnn(-c2cc(Oc3ccccc3C)ncn2)c1N`, the cytotoxicity at 10 µM was determined as 15.8%.

Turning to `COCCOc1ccc(NC(=O)N(CCO)C2CC2)cn1`, the cytotoxicity at 10 µM was -2.77%.

Regarding `CC(C)(C)CN1CCN2C(=O)N(C3CCCCC3)C[C@H]2C1`, the cytotoxicity at 10 µM was determined as 4.91%.

For `N#Cc1ccc(CN2C[C@@H]3OCC(=O)N(CC(N)=O)[C@@H]3C2)cc1`, the cytotoxicity at 10 µM was -1.51%.

As to `CC1CCN(c2cc(-n3cnc(C(=O)N4CCSCC4)c3)ncn2)CC1`, the cytotoxicity at 10 µM amounted to 0.668%.

`C[C@@H]1C[C@H]2CN(C(=O)C3=CCCCC3)C[C@H]2O1`: the cytotoxicity at 10 µM amounted to 7.18%.

As to `CC(C)N1[C@H](CN2CCCC2)C[C@@H]2CN(Cc3cnn(C)c3)CC[C@@H]21`, the cytotoxicity at 10 µM is -147%.

In the case of `CS(=O)(=O)N1CCOC2(CCCN(c3ncc(F)cn3)C2)C1` (configuration not stated), the cytotoxicity at 10 µM amounted to 5.98%.

As to `CN(C)CCNC(=O)c1cc(-c2cnc(N(C)C)nc2)cn1CC1CC1`, the cytotoxicity at 10 µM was -5.81%.

Take `O=C(C1CCOCC1)N1CCO[C@H]2[C@H](OCC3CC3)CC[C@@H]21`: the cytotoxicity at 10 µM turned out to be 2.61%.

For `Cc1nc(N2CCOCC2)nc2c1CCN(C(=O)C1CCCCC1)CC2`, the cytotoxicity at 10 µM is -0.152%.

With `O=C1CCCN1CC1CN(C(=O)CC2CCCC2)Cc2nccn2C1` (configuration not stated), the cytotoxicity at 10 µM was 1.47%.

As to `CNC(=O)c1cc2c(nc1NCC1CC1)CCN(S(=O)(=O)C1CC1)CC2`, the cytotoxicity at 10 µM is -13.3%.

Take `Cc1ccccc1N1CC(c2nnc(N)s2)CC1=O` (configuration not stated): the cytotoxicity at 10 µM was -0.411%.

On to `Cc1ccc(Cn2ccc(NS(C)(=O)=O)n2)cc1`, for which the cytotoxicity at 10 µM was -12.2%.

Take `COc1ccc(C2CN(c3nc(C)cc(C)n3)CCN2C(C)=O)cc1` (configuration not stated): the cytotoxicity at 10 µM turned out to be 2.06%.

`CC(=O)Nc1ccc(S(=O)(=O)N2CCOC(Cn3ccnc3)C2)cc1` (configuration not stated): the cytotoxicity at 10 µM was 0.166%.

Regarding `CCn1nc(C)c(CN(CCCN(C)C)Cc2ccccn2)c1C`, the cytotoxicity at 10 µM is 1.62%.

With `CC(C)NC(=O)C1CCc2nnc(CNC(=O)C3CC3)n21` (configuration not stated), the cytotoxicity at 10 µM worked out at 4.9%.

Consider `Cc1cc(CC(=O)N2CCc3cc(Br)sc3C2)n[nH]1`, for which the cytotoxicity at 10 µM stood at 10.2%.

For `CC(Cn1cccn1)NCc1cccc(C#N)c1` (configuration not stated), the cytotoxicity at 10 µM stood at 5.19%.

`COCC(=O)Nc1ccnc(OCCN(C)C)c1`: the cytotoxicity at 10 µM was -7.67%.

With `N#CCCCS(=O)(=O)NC(=O)c1ccccc1F`, the cytotoxicity at 10 µM amounted to 0.749%.

For `c1cnc2nc(N3CCc4c(ncn4C4CC4)C3)ccc2n1`, the cytotoxicity at 10 µM came to 6.47%.

As for `CC(NC(=O)N1CCNC(=O)CC1)c1c(F)cccc1Cl` (configuration not stated), the cytotoxicity at 10 µM was -1.66%.

`CN(CC(C)(CO)CO)C(=O)Nc1cc(F)cc(Cl)c1`: the cytotoxicity at 10 µM was -0.19%.

For the molecule `CC(=O)N(C)C(c1cccnc1)c1ccc(F)c(F)c1` (configuration not stated), the cytotoxicity at 10 µM was -7.69%.

In the case of `CCOc1nnc(CN2CCC(c3nc4ccccc4[nH]3)CC2)s1`, the cytotoxicity at 10 µM was -1.36%.

For `N#Cc1c(CN2CCCC2Cn2cncn2)cn2ccccc12` (configuration not stated), the cytotoxicity at 10 µM is -2.49%.

On to `COCCCN(Cc1ccncc1)c1ncc(C#N)cc1Cl`, for which the cytotoxicity at 10 µM was found to be 4.98%.

On to `CCn1cc(NC(=O)NCCN2CCCc3ccccc32)cn1`, for which the cytotoxicity at 10 µM was 2.96%.

Consider `Cc1noc(C)c1C(=O)NCC1CCCCN1Cc1ccccc1` (configuration not stated), for which the cytotoxicity at 10 µM was -4.4%.

With `CCCn1cc(C(=O)NCCCC(N)=O)c2ccccc21`, the cytotoxicity at 10 µM came to 6.13%.

Turning to `COC(=O)C1CCN(C(=O)Cn2ccc(-c3ccc(F)cc3)n2)CC1`, the cytotoxicity at 10 µM is -5.31%.

For `CCc1[nH]ncc1C(=O)N1CCN(c2nc(C)cc(OC)n2)CC1`, the cytotoxicity at 10 µM was found to be 3.51%.

As to `CN1N=C(C(=O)N2CCN(c3ncccn3)CC2)CCC1=O`, the cytotoxicity at 10 µM turned out to be 3.62%.

Turning to `CC(C)CC(NC(=O)c1cccc(F)c1F)C(=O)Nc1cc[nH]n1` (configuration not stated), the cytotoxicity at 10 µM is -7.82%.

Regarding `COC(=O)C(C)N(Cc1cc(=O)n(C)c(=O)n1C)C1CC1` (configuration not stated), the cytotoxicity at 10 µM was -0.719%.

Consider `CC(C)(C)S(=O)(=O)CCNC(=O)c1ccc2ccccc2c1`, for which the cytotoxicity at 10 µM came to 0.995%.

Consider `CCC(CNC(=O)NCc1cc[nH]n1)N1CCCC1` (configuration not stated), for which the cytotoxicity at 10 µM is -3.65%.

Turning to `CCC(C)C(=O)NCc1cc(Br)c(OC)c(OC)c1` (configuration not stated), the cytotoxicity at 10 µM was 2.42%.

For the molecule `CN(CC(=O)Nc1cc(CC2CCCCC2)n[nH]1)S(C)(=O)=O`, the cytotoxicity at 10 µM was 3.44%.

Take `CC(C)(C(=O)NCC(=O)N1CCCC1)c1ccccc1F`: the cytotoxicity at 10 µM is 2.66%.

On to `CN(C)C(=O)CN1CCN(c2ccnc3c(F)ccc(F)c23)CC1`, for which the cytotoxicity at 10 µM was 4.44%.

With `CCC(NC(=O)Nc1cc(F)c(OC)c(F)c1)c1noc(C)n1` (configuration not stated), the cytotoxicity at 10 µM was -0.177%.

Turning to `CCC(CNS(N)(=O)=O)Oc1ccccc1F` (configuration not stated), the cytotoxicity at 10 µM turned out to be 3.01%.

On to `Cc1cc(C)n(C2CN(CCc3ccncc3)C2)n1`, for which the cytotoxicity at 10 µM was -1.12%.

With `CC(C)Oc1ccccc1CNC(=O)c1[nH]ncc1Br`, the cytotoxicity at 10 µM is 17.5%.

With `COc1cc(C)c(C(C)Nc2ncc(C(N)=O)cc2Cl)cc1OC` (configuration not stated), the cytotoxicity at 10 µM was found to be 2.76%.

Turning to `Cc1cc(C(=O)N(CC(C)C)CC(O)c2ccc(F)cc2)[nH]n1` (configuration not stated), the cytotoxicity at 10 µM was -10.2%.

With `CC(C)CCC(C)NC(=O)c1ccc(OCC(N)=O)cc1` (configuration not stated), the cytotoxicity at 10 µM is -3.59%.

As to `Cc1cc(CNC(=O)C2CCCCN2C(=O)OC(C)(C)C)no1` (configuration not stated), the cytotoxicity at 10 µM was found to be 4.91%.

For the molecule `O=C1CN(Cc2nnc(-c3ccccc3Br)o2)CCN1`, the cytotoxicity at 10 µM is 9.35%.

Regarding `CN(Cc1ccc(Cl)c(Cl)c1)C(=O)CNC(N)=O`, the cytotoxicity at 10 µM is -8.87%.

On to `CNC(=O)CCNC(=O)c1cccc(Cn2nc(C)cc2C)c1`, for which the cytotoxicity at 10 µM was -16.6%.

Turning to `O=C(CSC(F)(F)F)N1CCC2(CCCN(C3CCOCC3)C2=O)C1` (configuration not stated), the cytotoxicity at 10 µM is -128%.

`CCN1CCN(S(=O)(=O)N2CCCC2)[C@H]2CS(=O)(=O)C[C@H]21`: the cytotoxicity at 10 µM was -4.14%.

For `COCc1nc(CN2CC(Cc3ccccc3)CC2=O)no1` (configuration not stated), the cytotoxicity at 10 µM is -12.8%.

On to `CCc1cnc(C)nc1N1CCN(Cc2ccc(-c3cc[nH]n3)o2)CC1`, for which the cytotoxicity at 10 µM is -0.898%.

Take `CCN1CCc2[nH]cnc2C12CCN(c1ncc(C(=O)O)cc1Cl)CC2`: the cytotoxicity at 10 µM is 1.46%.

In the case of `CS(=O)(=O)N1CCC2(CCCN(CCCc3ccccc3)C2=O)C1` (configuration not stated), the cytotoxicity at 10 µM was found to be 2.46%.

`COc1cc(N2C[C@@H](C)[C@](O)(C3CC3)C2)nc(N)n1`: the cytotoxicity at 10 µM came out at 0.929%.

Take `CC(C)NC1CCCc2nc(-c3ccccc3)ncc21` (configuration not stated): the cytotoxicity at 10 µM stood at 16.1%.

As for `O=C(C1CCOC1)N1CCC(Cn2cc(-c3ccsc3)nn2)CC1` (configuration not stated), the cytotoxicity at 10 µM was -0.039%.

Regarding `CCOCCn1nc(C)cc1C(=O)N1C[C@@H](C)[C@](O)(C2CC2)C1`, the cytotoxicity at 10 µM is -3.9%.

In the case of `CCC(CO)N(Cc1cccs1)C(=O)CSC` (configuration not stated), the cytotoxicity at 10 µM is 4.78%.

For `CN(C)CCN1CC(C(=O)N2CCC(c3nccn3C)CC2)CC1=O` (configuration not stated), the cytotoxicity at 10 µM was -7.2%.

As to `COc1ccc(NC(=O)CCN2CC=C(c3cnn(C)c3)CC2)cc1Cl`, the cytotoxicity at 10 µM turned out to be 6.64%.

Regarding `COc1ncccc1NC(=O)N(Cc1ccc(C(N)=O)cc1)C1CC1`, the cytotoxicity at 10 µM worked out at 6.66%.

Turning to `c1cnnc(NCC2CN(CC3CCOCC3)CCO2)c1` (configuration not stated), the cytotoxicity at 10 µM amounted to 9.34%.

As to `CCc1nnc2n1CCN(CCC(=O)Nc1sccc1C#N)C2`, the cytotoxicity at 10 µM was -23%.

In the case of `N#Cc1ccc(F)c(CN2CCCCC2Cn2cccn2)c1` (configuration not stated), the cytotoxicity at 10 µM was -0.674%.

For the molecule `O=C(CCc1ccco1)N1CCC(Nc2cccnn2)CC1`, the cytotoxicity at 10 µM was -20.3%.

On to `CCN(CC)C(=O)Cn1ccc2cc(NC(C)=O)ccc21`, for which the cytotoxicity at 10 µM was -10.2%.

Take `Cc1ncc(CN2CCCN(Cc3noc(C4CC4)n3)CC2)s1`: the cytotoxicity at 10 µM is -8.57%.

For `CC(=O)N(Cc1ncc(C)o1)C1CCN(CCc2cnn(C)c2)C1` (configuration not stated), the cytotoxicity at 10 µM was determined as 0.742%.

For the molecule `Cc1nnc(NC(=O)CN2CCCC2c2noc(C(C)C)n2)s1` (configuration not stated), the cytotoxicity at 10 µM is -9.05%.

Consider `CCN1CCC(NC(=O)CN2CCCCC2Cn2cncn2)CC1` (configuration not stated), for which the cytotoxicity at 10 µM is 3.27%.

In the case of `OC(CN1CCC(CNCc2ccccn2)CC1)c1ccccc1` (configuration not stated), the cytotoxicity at 10 µM was -2.15%.

On to `COc1ccccc1C(=O)N1CCN(C(=O)Cc2ccccn2)CC1`, for which the cytotoxicity at 10 µM is -7.57%.

With `CS(=O)(=O)N1CCC(NC(=O)COc2cccc(Cl)c2)CC1`, the cytotoxicity at 10 µM is -5.59%.

For `Cc1cc(CN2CCN(C(=O)c3sccc3C3CC3)CC2)no1`, the cytotoxicity at 10 µM is -10%.

As for `CS(=O)(=O)N1CCN(CC(O)COc2ccc(Cl)cc2)CC1` (configuration not stated), the cytotoxicity at 10 µM was -38.6%.

Consider `CN(Cc1ccccc1)C(=O)CS(=O)(=O)Cc1ccc(Cl)c(Cl)c1`, for which the cytotoxicity at 10 µM came out at 0.239%.

As for `O=C(Nc1ccccn1)N(CCO)Cc1ccsc1`, the cytotoxicity at 10 µM was 2.12%.

Turning to `Cc1ccc(-c2ncc(C(=O)NCCS(N)(=O)=O)s2)c(C)c1`, the cytotoxicity at 10 µM is -10.7%.

Consider `O=C(C1CCC1)N1CCC2(CCNCC2)C1`, for which the cytotoxicity at 10 µM is -3.39%.

In the case of `c1cnc(N2CCCC3(CN(CC4CCOCC4)CCO3)C2)cn1` (configuration not stated), the cytotoxicity at 10 µM worked out at 0.37%.

With `c1cncc(O[C@H]2CC[C@H]3[C@H]2OCCN3C2CCCC2)c1`, the cytotoxicity at 10 µM was -6.05%.

On to `CN1CC(=O)N(c2ccccc2)CC12CCN(Cc1nccs1)C2` (configuration not stated), for which the cytotoxicity at 10 µM was determined as 3.33%.

`c1cncc(CN2CCO[C@H]3[C@H](OCCN4CCCC4)CC[C@@H]32)c1`: the cytotoxicity at 10 µM worked out at 3.36%.

With `Cc1nc(CN2CCC3(CCCN(Cc4ccncc4)C3)C2=O)cs1` (configuration not stated), the cytotoxicity at 10 µM is 1.38%.

With `Cn1cccc1C(=O)NCc1cn2c(n1)CN(Cc1ccccn1)CC2`, the cytotoxicity at 10 µM was -115%.

On to `Cc1cccc(CN2CCOCC3(CCN(C4CCOCC4)C3)C2)c1` (configuration not stated), for which the cytotoxicity at 10 µM was -0.819%.

Turning to `CN(C)C(=O)[C@H]1C[C@H]2CN(C(=O)NCC3CCCCC3)C[C@@H]1O2`, the cytotoxicity at 10 µM is -0.572%.

Turning to `COC1C[C@@H]2CN(C(=O)c3cc4ccc(F)cc4[nH]3)C[C@@H]2C1` (some centres not stated), the cytotoxicity at 10 µM was determined as 2.93%.
